# Legend:
# [1] = molecular target: Acetylcholinesterase (Electrophorus electricus) (UniProt O42275); experiment: (§1) Inhibition of electric eel acetylcholinesterase using acetylthiocholine iodide as substrate preincubated for 10 mins before substrate addition after 15 mins by Ellman's method; set-up: concentration or dose not given beside the values
# Cholinesterase = Cholinesterase (Homo sapiens, UniProt P06276); experiment: Inhibition of human BChE using butyrylthiocholine iodide as substrate preincubated for 10 mins before substrate addition after 15 mins by Ellman's method; set-up: concentration or dose not given beside the values
# Acetylcholinesterase = Acetylcholinesterase (Electrophorus electricus, UniProt O42275); experiment: as §1
# NCI-H157 [2] = experiment: Antiproliferative activity against human NCI-H157 cells at 1 uM after 48 hrs by SRB assay; format: functional
# How it was run: (§2)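 H157 lung carcinoma cells were seeded at 10⁴ cells per well in 96-well plates and grown 24 h at 37 °C in 5% CO₂ to a monolayer. Compounds were added at […]. Cells were fixed, stained with 0.4% w/v sulforhodamine B in 1% acetic acid for 30 min at room temperature, rinsed in acetic acid, and the dye dissolved in 10 mM Tris base for 10 min.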
# NCI-H157 [3] = experiment: Antiproliferative activity against human NCI-H157 cells at 100 uM after 48 hrs by SRB assay; format: functional; how it was run: as §2
# Chain of Acetylcholinesterase (Electrophorus electricus) (O42275 24-633 limits assumed): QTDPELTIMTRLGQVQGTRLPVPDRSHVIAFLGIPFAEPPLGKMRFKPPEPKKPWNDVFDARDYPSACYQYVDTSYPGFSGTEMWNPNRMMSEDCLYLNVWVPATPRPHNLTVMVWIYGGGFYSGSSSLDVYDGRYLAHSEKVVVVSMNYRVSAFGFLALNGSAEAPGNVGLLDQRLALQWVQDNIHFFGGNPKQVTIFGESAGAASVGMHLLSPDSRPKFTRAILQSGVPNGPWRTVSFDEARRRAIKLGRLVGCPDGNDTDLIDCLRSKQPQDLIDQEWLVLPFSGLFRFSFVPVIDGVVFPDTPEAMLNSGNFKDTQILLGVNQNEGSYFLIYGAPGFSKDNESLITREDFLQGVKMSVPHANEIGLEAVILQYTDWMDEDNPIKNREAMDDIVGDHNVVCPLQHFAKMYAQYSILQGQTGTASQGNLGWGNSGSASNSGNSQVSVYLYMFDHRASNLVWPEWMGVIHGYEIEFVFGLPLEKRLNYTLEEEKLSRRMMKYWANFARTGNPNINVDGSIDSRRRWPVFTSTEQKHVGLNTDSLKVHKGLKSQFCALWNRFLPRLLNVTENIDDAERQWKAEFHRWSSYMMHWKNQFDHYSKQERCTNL
# Chain of Acetylcholinesterase (O42275 whole entry): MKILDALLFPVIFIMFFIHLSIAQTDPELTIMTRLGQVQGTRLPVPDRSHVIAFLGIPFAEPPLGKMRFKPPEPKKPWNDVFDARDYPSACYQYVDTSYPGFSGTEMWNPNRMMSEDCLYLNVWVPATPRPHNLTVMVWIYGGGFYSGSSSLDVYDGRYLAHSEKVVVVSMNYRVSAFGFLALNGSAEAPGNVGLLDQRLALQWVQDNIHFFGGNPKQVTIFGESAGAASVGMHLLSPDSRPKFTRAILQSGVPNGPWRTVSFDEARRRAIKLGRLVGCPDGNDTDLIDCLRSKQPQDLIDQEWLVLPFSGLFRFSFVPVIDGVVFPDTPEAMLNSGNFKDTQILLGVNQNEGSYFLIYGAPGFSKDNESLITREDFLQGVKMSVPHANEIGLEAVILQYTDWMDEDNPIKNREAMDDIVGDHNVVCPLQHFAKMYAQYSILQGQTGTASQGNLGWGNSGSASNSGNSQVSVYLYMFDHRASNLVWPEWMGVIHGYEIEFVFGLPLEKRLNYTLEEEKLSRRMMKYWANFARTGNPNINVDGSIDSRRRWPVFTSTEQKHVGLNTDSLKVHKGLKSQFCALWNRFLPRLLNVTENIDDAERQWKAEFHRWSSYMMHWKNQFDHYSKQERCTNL
# Chain of Cholinesterase (P06276 whole entry): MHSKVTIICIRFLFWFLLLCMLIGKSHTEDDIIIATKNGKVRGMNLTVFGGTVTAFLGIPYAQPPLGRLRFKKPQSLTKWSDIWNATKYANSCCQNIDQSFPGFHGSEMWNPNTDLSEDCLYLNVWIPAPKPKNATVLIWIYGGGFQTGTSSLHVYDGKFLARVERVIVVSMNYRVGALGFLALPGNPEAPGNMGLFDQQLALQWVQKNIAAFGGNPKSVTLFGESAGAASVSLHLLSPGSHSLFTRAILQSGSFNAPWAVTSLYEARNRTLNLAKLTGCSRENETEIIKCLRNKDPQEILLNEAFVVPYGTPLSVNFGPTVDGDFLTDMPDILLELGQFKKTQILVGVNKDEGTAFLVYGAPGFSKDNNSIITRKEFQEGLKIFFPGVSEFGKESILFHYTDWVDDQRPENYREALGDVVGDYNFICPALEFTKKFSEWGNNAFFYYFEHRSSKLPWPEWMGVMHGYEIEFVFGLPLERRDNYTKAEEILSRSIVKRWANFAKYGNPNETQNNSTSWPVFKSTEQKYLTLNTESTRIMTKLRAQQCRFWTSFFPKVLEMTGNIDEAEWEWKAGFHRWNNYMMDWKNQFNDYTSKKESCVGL
SMILES,inhibition [1] [%],inhibition (Cholinesterase) [%],IC50 (Acetylcholinesterase) [µM],further results
COc1cc(NC(=O)/C=C/c2ccc(O)c(O)c2)cc(OC)c1OC,36.4,34.6,–,–
COc1cc(/C=C/C(=O)Nc2cc(OC)c(OC)c(OC)c2)ccc1OC(C)=O,–,31.1,4.98,–
COc1cc(NC(=O)/C=C/c2ccc(OC(C)=O)cc2)cc(OC)c1OC,36.5,37.4,–,–
COc1cc(NC(=O)/C=C/c2cccc([N+](=O)[O-])c2)cc(OC)c1OC,–,26.2,3.24,–
C=CCOc1ccc(/C=C/C(=O)Nc2cc(OC)c(OC)c(OC)c2)cc1,33.6,32.6,–,–
COc1cc(NC(=O)/C=C/c2c(F)cccc2Cl)cc(OC)c1OC,34.1,–,–,IC50 (Cholinesterase): 1.32 µM; Activity (NCI-H157 [2]): 66%
COc1cccc(/C=C/C(=O)Nc2cc(OC)c(OC)c(OC)c2)c1O,–,–,6.22,IC50 (Cholinesterase): 5.19 µM
COc1cccc(/C=C/C(=O)Nc2cc(OC)c(OC)c(OC)c2)c1,–,41.8,12.9,–
COc1cc(NC(=O)/C=C/c2ccc(NOC(C)=O)cc2)cc(OC)c1OC,–,–,12.5,IC50 (Cholinesterase): 3.85 µM
COc1cc(NC(=O)/C=C/c2ccc(OCc3ccccc3)cc2)cc(OC)c1OC,–,33.5,3.72,–
COc1cc(NC(=O)/C=C/c2c(O)cccc2[N+](=O)[O-])cc(OC)c1OC,–,35.4,12.8,–
COc1cc(NC(=O)/C=C/c2cccc(O)c2O)cc(OC)c1OC,31.2,41.2,–,–
COc1cc(NC(=O)/C=C/c2ccc(Cl)cc2)cc(OC)c1OC,–,25.7,31.2,–
COc1cc(NC(=O)/C=C/c2ccc(OCc3ccccc3)cc2O)cc(OC)c1OC,–,27.2,1.59,–
CC[C@]1(O)C[C@H]2CN(CCc3c([nH]c4ccccc34)[C@@](C(=O)OC)(c3cc4c(cc3OC)N(C=O)[C@H]3[C@@](O)(C(=O)OC)[C@H](OC(C)=O)[C@]5(CC)C=CCN6CC[C@]43[C@@H]65)C2)C1 [VINCRISTINE],–,–,–,Activity (NCI-H157 [3]): 46%
COc1ccc(/C=C/C(=O)Nc2cc(OC)c(OC)c(OC)c2)cc1O,–,–,4.22,IC50 (Cholinesterase): 7.65 µM
COc1cc(/C=C/C(=O)Nc2cc(OC)c(OC)c(OC)c2)ccc1OCc1ccccc1,–,32.8,12.6,–
COc1cc(NC(=O)/C=C/c2cc(O)ccc2O)cc(OC)c1OC,30.3,36.2,–,Activity (NCI-H157 [2]): 60%
COc1ccc(/C=C/C(=O)Nc2cc(OC)c(OC)c(OC)c2)cc1OCc1ccccc1,–,31.1,6.02,Activity (NCI-H157 [2]): 61%
COc1cc(NC(=O)/C=C/c2ccccc2OCc2ccccc2)cc(OC)c1OC,–,32.1,0.29,–
COc1cc(NC(=O)/C=C/c2c(Cl)cccc2[N+](=O)[O-])cc(OC)c1OC,34.2,–,–,–
COc1cc(NC(=O)/C=C/c2cccc(OCc3ccccc3)c2)cc(OC)c1OC,–,–,6.52,IC50 (Cholinesterase): 3.93 µM
COc1cc(NC(=O)/C=C/c2cccc(OC(C)=O)c2)cc(OC)c1OC,29.2,–,–,IC50 (Cholinesterase): 1.25 µM
COc1ccc(/C=C/C(=O)Nc2cc(OC)c(OC)c(OC)c2)cc1[N+](=O)[O-],–,28.1,6.69,Activity (NCI-H157 [2]): 66%
COc1cc(NC(=O)/C=C/c2ccc(O)cc2O)cc(OC)c1OC,36.6,18.2,–,–
CN(C)C(=O)Oc1cccc([N+](C)(C)C)c1 [NEOSTIGMINE],–,–,22,IC50 (Cholinesterase): 49.1 µM
C=CCOc1ccccc1/C=C/C(=O)Nc1cc(OC)c(OC)c(OC)c1,–,24.8,1.41,–

# Source: ChEMBL document CHEMBL3232752, “Synthesis, cytotoxicity and molecular modelling studies of new phenylcinnamide derivatives as potent inhibitors of cholinesterases” (Eur J Med Chem, 2014)
